Measured values collected from several papers.
Each line is one published result; the experiments were not run side by side.
SLC6A2: Sodium-dependent noradrenaline transporter (SLC6A2, Homo sapiens, UniProt P23975)
NPSR1: Neuropeptide S receptor (NPSR1, Homo sapiens, UniProt Q6W5P4)
TPR: Trypanothione reductase (TPR, Trypanosoma cruzi, UniProt P28593)
GRM3: Metabotropic glutamate receptor 3 (GRM3, Homo sapiens, UniProt Q14832)
Fructose-1,6-bisphosphatase 1: Fructose-1,6-bisphosphatase 1 (Mus musculus, UniProt Q9QXD6)
Aldo-keto reductase family 1 member A1: Aldo-keto reductase family 1 member A1 (Rattus norvegicus, UniProt P51635)
PTPN12: Tyrosine-protein phosphatase non-receptor type 12 (PTPN12, Homo sapiens, UniProt Q05209)
Dual specificity calcium/calmodulin-dependent 3',5'-cyclic nucleotide phosphodiesterase 1B: Dual specificity calcium/calmodulin-dependent 3',5'-cyclic nucleotide phosphodiesterase 1B (Homo sapiens, UniProt Q01064)

| Structure (SMILES) | target | read-out | action | technique | pH | notes | IC50 [µM] |
| --- | --- | --- | --- | --- | --- | --- | --- |
| Clc1ccc(C(c2ccccc2)c2nnnn2CCCCN2CCC(Cc3ccc(Cl)c(Cl)c3)CC2)cc1 (centres unmarked) | SLC6A2 | transporter uptake | inhibitor | – | – | – | 0.78 |
| COc1ccccc1C1c2c(ncn(-c3ccccc3)c2=N)Oc2ccc3ccccc3c21 (centres unmarked) | NPSR1 | calcium signal | antagonist | – | – | – | 5.52 |
| Clc1ccc(C(c2ccccc2)c2nnnn2CCCN2CCC(CCCc3ccccc3)CC2)cc1 (centres unmarked) | SLC6A2 | transporter uptake | inhibitor | – | – | – | 0.527 |
| N=c1n(CCN2CCCCC2)c2ccccc2n1CC(O)c1ccc(Cl)c(Cl)c1 (centres unmarked) | TPR | enzyme activity | inhibitor | – | – | – | ≤ 10 |
| COc1ccc(-c2cc(C(N)=O)ncc2OCc2noc(C)n2)c(F)c1 | GRM3 | ion flux | antagonist | – | – | – | > 10 |
| N=c1n(CCOc2ccccc2)c2ccccc2n1CCN1CCCCC1 | TPR | enzyme activity | inhibitor | – | – | – | ≤ 10 |
| COc1ccc(C2c3c(ncn(CCCc4ccccc4)c3=N)Oc3ccc4ccccc4c32)cc1OC (centres unmarked) | NPSR1 | calcium signal | antagonist | – | – | – | > 30 |
| OC(c1ccccc1)c1ccccc1 | TPR | enzyme activity | inhibitor | absorbance | – | – | > 100 |
| O=P(O)(O)OC[C@H]1O[C@@](CO)(OP(=O)(O)O)[C@@H](O)[C@@H]1O | Fructose-1,6-bisphosphatase 1 | enzyme activity | inhibitor | – | – | – | 1.69 |
| COc1ccc2nc(/N=C3/NC(=O)C(=Cc4cc(I)c(O)c(OC)c4)S3)sc2c1 | Aldo-keto reductase family 1 member A1 | enzyme activity | inhibitor | absorbance | pH 7.2 | – | > 50 |
| CC(C)Cc1sc(N)nc1-c1ccc(P(=O)(O)O)o1 | Fructose-1,6-bisphosphatase 1 | enzyme activity | inhibitor | – | – | – | 0.3 |
| O=C1c2ccccc2C(=O)c2c(O)c(O)cc(O)c21 | PTPN12 | enzyme activity | inhibitor | – | – | – | 5 |
| BrCCCc1ccccc1 | TPR | enzyme activity | inhibitor | absorbance | – | – | > 100 |
| C=CC(=O)Nc1cc(Nc2nccc(Nc3cc(Cl)c(F)cc3C(C)(C)O)n2)c(OC)cc1N1CC[C@@H](N(C)C)C1 | MAP kinase-interacting serine/threonine-protein kinase 2 (MKNK2, Homo sapiens, UniProt Q9HBH9) | enzyme activity | inhibitor | – | – | with preincubation | 1.03 |
| COc1cccc(C2c3c(ncn(-c4ccncc4)c3=N)Oc3ccc4ccccc4c32)c1 (centres unmarked) | NPSR1 | cAMP | antagonist | TR-FRET | – | – | 19.4 |
| Nc1c(Cl)cccc1C(=O)Nc1ccccc1C(=O)O | srtA (Staphylococcus aureus, UniProt Q2FV99) | enzyme activity | inhibitor | – | – | – | 59.7 |
| COc1ccc(-c2cc(C(N)=O)ncc2OCc2cn(C)cn2)c(F)c1 | GRM3 | ion flux | antagonist | – | – | – | > 10 |
| CN[C@H]1CC[C@@H](c2ccc(Cl)c(Cl)c2)c2ccccc21 | PTPN12 | enzyme activity | inhibitor | fluorescence | – | – | 55 |
| Fc1ccc(C(c2ccc(F)cc2)c2nnnn2CCCCN2CCN(Cc3ccccc3)CC2)cc1 | SLC6A2 | transporter uptake | inhibitor | – | – | – | 0.16 |
| c1ccc(CCCN2CCNCC2)cc1 | TPR | enzyme activity | inhibitor | absorbance | – | – | 34.5 |
| COc1ccc(-n2cnc3c(c2=N)C(c2cccc(OC)c2)c2c(ccc4ccccc24)O3)cc1 (centres unmarked) | NPSR1 | calcium signal | antagonist | – | – | – | 4.38 |
| COc1ccc(/C=C2\SC(=Nc3nc4ccc(OC)cc4s3)NC2=O)cc1 | Aldo-keto reductase family 1 member A1 | enzyme activity | inhibitor | absorbance | pH 7.2 | – | 4.21 |
| COc1cccc(C2c3c(ncn(-c4ccccc4OC)c3=N)Oc3ccc4ccccc4c32)c1 (centres unmarked) | NPSR1 | calcium signal | antagonist | – | – | – | 1.1 |
| CCN(CC)CCn1c(=N)n(CC(O)c2ccc(Cl)c(Cl)c2)c2ccccc21 (centres unmarked) | TPR | enzyme activity | inhibitor | – | – | – | ≤ 10 |
| Fc1ccc(C(c2ccc(F)cc2)c2nnnn2CCCCN2CCC(Cc3ccccc3)CC2)cc1 | SLC6A2 | transporter uptake | inhibitor | – | – | – | 0.298 |
| CCN(CC)CCn1c(=N)n(CCOc2ccccc2)c2ccccc21 | TPR | enzyme activity | inhibitor | – | – | – | ≤ 10 |
| COc1ccc(-c2cc(C(N)=O)ncc2OCc2cnc(OC)nc2)c(F)c1 | GRM3 | ion flux | antagonist | – | – | – | > 10 |

| Structure (SMILES) | target | read-out | action | technique | pH | notes | IC50 [µM] |
| --- | --- | --- | --- | --- | --- | --- | --- |
| CC(=O)N[C@@H](Cc1c[nH]c2ccccc12)C(=O)N[C@@H](CCC(=O)C=[N+]=[N-])C(=O)OC(C)C | Glutaminase kidney isoform, mitochondrial (GLS, Homo sapiens, UniProt O94925) | enzyme activity | inhibitor | radiometric | – | – | > 1000 |
| COc1ccc2nc(/N=C3/NC(=O)C(=Cc4ccccc4)S3)sc2c1 | Aldo-keto reductase family 1 member A1 | enzyme activity | inhibitor | absorbance | pH 7.2 | – | > 50 |
| OC1c2ccccc2CCc2ccccc21 | TPR | enzyme activity | inhibitor | absorbance | – | – | > 100 |
| Nc1ncnc2c1C(c1ccccc1)c1c(ccc3ccccc13)O2 (centres unmarked) | NPSR1 | cAMP | antagonist | TR-FRET | – | – | 7.72 |
| COc1ccc(-c2cc(C(N)=O)ncc2OCc2ccc(F)nc2)c(F)c1 | GRM3 | ion flux | antagonist | – | – | – | > 10 |
| O=C(Oc1cc(O)cc2c1C[C@@H](OC(=O)c1cc(O)c(O)c(O)c1)[C@@H](c1cc(O)c(O)c(O)c1)O2)c1cc(O)c(O)c(O)c1 | PTPN12 | enzyme activity | inhibitor | fluorescence | – | – | 0.02 |
| CCN(CC)CCOc1ccc2c(c1)C(=O)c1cc(OCCN(CC)CC)ccc1-2 | Cholinesterase (BCHE, Homo sapiens, UniProt P06276) | enzyme activity | inhibitor | – | – | – | > 50 |
| COc1ccc(C2=NN(C3CCCCCC3)C(=O)[C@@H]3CC=CC[C@H]23)cc1-c1ccc(C(N)=O)cc1 (relative stereo) | Dual specificity calcium/calmodulin-dependent 3',5'-cyclic nucleotide phosphodiesterase 1B | enzyme activity | inhibitor | – | – | – | > 10 |
| COc1ccc2c(Oc3ccc4c(C(=O)Nc5ccccc5N)cccc4c3)ccnc2c1 | Fibroblast growth factor receptor 1 (FGFR1, Homo sapiens, UniProt P11362) | enzyme activity | inhibitor | – | – | – | > 0.5 |
| O=S(=O)(Nc1nc2cc(Cl)ccc2o1)c1cc(Cl)ccc1Cl | Fructose-1,6-bisphosphatase 1 | enzyme activity | inhibitor | – | – | – | 4.58 |
| NCCCc1ccccc1 | TPR | enzyme activity | inhibitor | absorbance | – | – | > 100 |
| OC[C@@H]1[C@@H](O)[C@H](O)[C@@H](O)[C@@H]2O[C@H]12 | bglA (Thermotoga maritima, UniProt Q08638) | enzyme activity | inhibitor | – | pH 6.8 | with preincubation | 0.37 |
| O=C(O)c1cc(O)c2c(c1)[C@H]([C@H]1c3cc(C(=O)O)cc(O)c3C(=O)c3c(O[C@@H]4O[C@H](CO)[C@@H](O)[C@H](O)[C@H]4O)cccc31)c1cccc(O[C@@H]3O[C@H](CO)[C@@H](O)[C@H](O)[C@H]3O)c1C2=O | PTPN12 | enzyme activity | inhibitor | fluorescence | – | – | 0.4 |
| COc1ccc(-c2cc(C(N)=O)ncc2OCc2ccnc(F)c2)c(F)c1 | GRM3 | ion flux | antagonist | – | – | – | > 10 |
| COc1cc(/C=C2\SC(=O)NC2=O)cc(F)c1OCCNc1nc2c(cnn2C2CCCC2)c(=O)[nH]1 | Dual specificity calcium/calmodulin-dependent 3',5'-cyclic nucleotide phosphodiesterase 1B | enzyme activity | inhibitor | – | – | – | 0.0151 |
| Clc1ccc(C(c2ccccc2)c2nnnn2CCCCN2CCN(CC=Cc3ccccc3)CC2)cc1 (centres unmarked) | SLC6A2 | transporter uptake | inhibitor | – | – | – | 0.985 |
| Cc1ccc(C(=O)Nc2ccc(S(=O)(=O)O)c3cc(S(=O)(=O)O)cc(S(=O)(=O)O)c23)cc1NC(=O)c1cccc(NC(=O)Nc2cccc(C(=O)Nc3cc(C(=O)Nc4ccc(S(=O)(=O)O)c5cc(S(=O)(=O)O)cc(S(=O)(=O)O)c45)ccc3C)c2)c1 | PTPN12 | enzyme activity | inhibitor | fluorescence | – | – | 27 |
| CN1CCN(c2ccc(Nc3ncc4cc(C#N)c(=O)n(C5CCCC5)c4n3)cc2)CC1 | Fibroblast growth factor receptor 4 (FGFR4, Homo sapiens, UniProt P22455) | enzyme activity | inhibitor | – | – | – | 1.53 |
| COc1cccc(C2c3c(ncn(-c4ccccn4)c3=N)Oc3ccc4ccccc4c32)c1 (centres unmarked) | NPSR1 | calcium signal | antagonist | – | – | – | 5.51 |
| CSc1ccc(/C=C2/C(C)=C(CC(=O)O)c3cc(F)ccc32)cc1 | Dual specificity calcium/calmodulin-dependent 3',5'-cyclic nucleotide phosphodiesterase 1B | enzyme activity | inhibitor | – | – | – | > 100 |
| Fc1ccc(C(c2ccc(F)cc2)c2nnnn2CCCCN2CCC(Cc3ccc(Cl)c(Cl)c3)CC2)cc1 | SLC6A2 | transporter uptake | inhibitor | – | – | – | 0.521 |
| Cc1cnc(-c2ccc(-c3ccc(NC(=O)Nc4c(F)cc(F)cc4F)cc3F)c3c2C(=O)NC3)[nH]1 | Serine/threonine-protein kinase/endoribonuclease IRE2 (ERN2, Homo sapiens, UniProt Q76MJ5) | enzyme activity | inhibitor | – | – | – | 0.0148 |
| COc1ccc2nc(/N=C3/NC(=O)C(=Cc4ccc(O)c(OC)c4)S3)sc2c1 | Aldo-keto reductase family 1 member A1 | enzyme activity | inhibitor | absorbance | pH 7.2 | – | 0.61 |
| COc1cccc(C2c3c(ncn(-c4cccc(C#N)c4)c3=N)Oc3ccc4ccccc4c32)c1 (centres unmarked) | NPSR1 | calcium signal | antagonist | – | – | – | 4.38 |
| O=C(O)C1=CC(=C(c2ccc(O)c(C(=O)O)c2)c2ccc(O)c(C(=O)O)c2)C=CC1=O | TPR | enzyme activity | inhibitor | absorbance | – | – | 0.176 |
| O=C1c2ccccc2-c2cccc3cccc1c23 | PTPN12 | enzyme activity | inhibitor | – | – | – | > 150 |
